Measured values: ChEMBL document CHEMBL3871269, “Conjugates of podophyllotoxin and norcantharidin as dual inhibitors of topoisomeraseⅡ and protein phosphatase 2A” (Eur J Med Chem, 2016)
pIC50: −log10 of the molar value. Activity calls are given as the source filed them. The calls are words filed in the database; no cut-off is given here.

Tested on: not listed separately
Assay: Cytotoxicity against human A549 cells measured after 48 hrs by MTT assay
Type: functional, cell-based
Details: A549, 48 h
How it was run: (§1)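 MTT growth assay; cells seeded at 5×10³/well in RPMI1640 with 10% heat-inactivated FBS, attached 4–6 h, then exposed to five concentrations (0.01–100 μM, compounds dissolved in saline) for 48 h at 37 °C, 5% CO₂. MTT added for 4 h, formazan dissolved in DMSO, absorbance read at 490 nm. IC50 taken from log plot of percent of control versus concentration; means ± SD of triplicate experiments.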
In the case of `O=C1OC(=O)C2C3CCC(O3)C12` (stereo not given) [DEMETHYL-CANTHARIDIN], the pIC50 was 4.91. Work on `COc1cc([C@@H]2c3cc4c(cc3[C@@H](O[C@@H]3O[C@@H]5CO[C@@H](C)O[C@H]5[C@H](O)[C@H]3O)[C@H]3COC(=O)[C@H]23)OCO4)cc(OC)c1O` [ETOPOSIDE] yielded a pIC50 of 4.53.

Tested on: not listed separately
Assay: Cytotoxicity against human HepG2 cells measured after 48 hrs by MTT assay
Type: functional, cell-based
Details: HepG2, 48 h
How it was run: as §1
`COc1cc([C@@H]2c3cc4c(cc3[C@@H](O[C@@H]3O[C@@H]5CO[C@@H](C)O[C@H]5[C@H](O)[C@H]3O)[C@H]3COC(=O)[C@H]23)OCO4)cc(OC)c1O` [ETOPOSIDE] showed a pIC50 of 5.28.

Tested on: not listed separately
Assay: Cytotoxicity against human HeLa cells measured after 48 hrs by MTT assay
Type: functional, cell-based
Details: not given
How it was run: as §1
Work on `COc1cc([C@@H]2c3cc4c(cc3[C@@H](O[C@@H]3O[C@@H]5CO[C@@H](C)O[C@H]5[C@H](O)[C@H]3O)[C@H]3COC(=O)[C@H]23)OCO4)cc(OC)c1O` [ETOPOSIDE] yielded a pIC50 of 4.87.

Tested on: not listed separately
Assay: Cytotoxicity against human HCT8 cells measured after 48 hrs by MTT assay
Type: functional, cell-based
Details: HCT-8, 48 h
How it was run: as §1
In the case of `COc1cc([C@@H]2c3cc4c(cc3[C@@H](O[C@@H]3O[C@@H]5CO[C@@H](C)O[C@H]5[C@H](O)[C@H]3O)[C@H]3COC(=O)[C@H]23)OCO4)cc(OC)c1O` [ETOPOSIDE], the pIC50 was 5.00.

Tested on: not listed separately
Assay: Cytotoxicity against human WI38 cells measured after 48 hrs by MTT assay
Type: toxicity, cell-based, WI-38
Details: not given
How it was run: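 MTT growth inhibition in WI-38 lung fibroblasts. Cells seeded at 5×10³/well in RPMI1640 with 10% heat-inactivated FBS, attached 4–6 h, then exposed 48 h at 37 °C, 5% CO₂ to five concentrations (0.01–100 μM, saline-dissolved). MTT 4 h, DMSO solubilisation, A490. IC50 from log plot of percent control vs concentration; triplicate, mean ± SD.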
In the case of `O=C1OC(=O)C2C3CCC(O3)C12` (stereo not given) [DEMETHYL-CANTHARIDIN], the IC50 at 48 h was 26.7 µM. Molecule `COc1cc([C@@H]2c3cc4c(cc3[C@@H](O[C@@H]3O[C@@H]5CO[C@@H](C)O[C@H]5[C@H](O)[C@H]3O)[C@H]3COC(=O)[C@H]23)OCO4)cc(OC)c1O` [ETOPOSIDE] has an IC50 at 48 h of 17.6 µM.

Tested on: not listed separately
Assay: Octanol-water partition coefficient, log P of the compound
Type: physicochemical
Details: not given
How it was run: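 Partition coefficient P = compound concentration in 1-octanol / compound concentration in water.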
In the case of `COc1cc([C@@H]2c3cc4c(cc3[C@@H](O[C@@H]3O[C@@H]5CO[C@@H](C)O[C@H]5[C@H](O)[C@H]3O)[C@H]3COC(=O)[C@H]23)OCO4)cc(OC)c1O` [ETOPOSIDE], the logP was 2.74.

Tested on: not listed separately
Assay: Inhibition of human RBC PP2A assessed as reduction in free phosphate ion release using Lys-Arg-pThr-Ile-Arg as substrate preincubated for 10 mins followed by substrate addition measured after 60 mins by malachite green method
Details: not given
How it was run: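 Purified PP2A (0.6 mU/well) preincubated with inhibitor 10 min at 37 °C. Reaction started with 200 μM Lys-Arg-pThr-Ile-Arg in 50 mM Tris-HCl pH 7.0, 100 μM CaCl₂; 60 min at room temperature. Released phosphate read by malachite green at 650 nm after 10 min; enzyme-plus-buffer blanks. IC50 from dose–response; mean of three independent experiments in duplicate.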
Molecule `O=C1OC(=O)C2C3CCC(O3)C12` (stereo not given) [DEMETHYL-CANTHARIDIN] has a pIC50 of 6.32.

Species: Homo sapiens
Assay: Inhibition of human topoisomerase-2 catalytic activity assessed as reduction in pBR322 supercoiled DNA relaxation at 100 uM measured after 60 mins by ethidium bromide staining agarose gel electrophoresis
Details: not given
How it was run: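 Kit-based relaxation assay: supercoiled pBR322 plasmid DNA (250 ng/μL) with topoisomerase II (4 units) in kit assay buffer, 20 μL final, 60 min at 37 °C. Reaction stopped with 10% SDS, proteinase K treated, chloroform/isoamyl alcohol (24:1) extracted. Products resolved on 1% agarose in TAE (pH 8.0), ethidium bromide stained. Test concentrations 50 and 100 μM.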
For `COc1cc([C@@H]2c3cc4c(cc3[C@@H](O[C@@H]3O[C@@H]5CO[C@@H](C)O[C@H]5[C@H](O)[C@H]3O)[C@H]3COC(=O)[C@H]23)OCO4)cc(OC)c1O` [ETOPOSIDE], the inhibition was “Active”.
